From paper PMC3856692 (Biochemistry, 2013)
“Also recorded” adds a separate entry of the source. Primed or numbered codes have the meaning given here. No end group written: not given here. 5FAM′ = 5-carboxyfluorescein

Legend:
CHIP [1] = biological target: T1, CHIP (Homo sapiens, UniProt Q9UNE7); test: Biolayer interferometry; assay type: binding; conditions: for Binding to CHIP (in words): BLI, Figure 1d / Figure 5
T1 sequence (Q9UNE7 1-303): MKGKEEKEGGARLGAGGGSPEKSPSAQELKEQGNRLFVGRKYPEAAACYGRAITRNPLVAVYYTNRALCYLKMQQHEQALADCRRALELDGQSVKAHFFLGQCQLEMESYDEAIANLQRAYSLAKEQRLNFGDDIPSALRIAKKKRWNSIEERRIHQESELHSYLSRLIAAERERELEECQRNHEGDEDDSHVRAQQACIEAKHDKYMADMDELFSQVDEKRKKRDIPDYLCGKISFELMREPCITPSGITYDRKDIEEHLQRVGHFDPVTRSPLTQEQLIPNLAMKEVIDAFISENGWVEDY

CHIP [2] = biological target: T1, CHIP; test: Fluorescence polarization; assay type: binding; conditions: FP, 20 nM tracer, Figure 2
[3] = 15N relaxation measurements, oligomeric state; assay type: physicochemical; conditions: 15N relaxation experiments
CHIP [4] = test: 1H-15N TROSY NMR of 15N-labeled Hsc70 with CHIP; assay type: binding, Human; conditions: for Change of C-terminal resonances on CHIP binding (in words): residues 639-646 (GPTIEEVD)
Method in brief: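 800 MHz TROSY of 15N full-length Hsc70 (uncleaved His tag) in 50 mM K2PO4, 110 µM NRLLLTG, 1 mM ADP, 5 mM MgCl2, 10 mM KCl, 0.02% NaN3, pH 7.2. Spectra: Hsc70 alone at 100 µM (12 h); Hsc70:CHIP 57:21 µM and 40:30 µM (52 h each); 67 µM 1:1 with CHIP; 60 µM 1:1:1 with UbcH5. Tail assigned from 250 µM triple-labelled Hsc70(391–646) 3D spectra at 30 °C.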

CHIP [5] = test: 1D 15N NMR relaxation of Hsc70 with or without CHIP; design: species or system Human; conditions: 15N relaxation
Method in brief: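 15N-labelled full-length Hsc70 with uncleaved N-terminal His tag, 67 µM in 50 mM K2PO4, 200 µM NRLLLTG, 1 mM ADP, 5 mM MgCl2, 10 mM KCl, 0.02% NaN3, pH 7.2, 25 °C, with or without CHIP, at 800 MHz. 1D 15N R1 (10 h) and R2 (4.5 h) experiments were run, plus CSA/dipolar cross-correlated relaxation (T 10.2 ms). The 9.6–8.6 and 8.6–7.8 ppm regions were integrated and fitted single-exponentially, with jackknife errors.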

[6] = biological target: T2, CHIP (C-terminus of Hsc70 Interacting Protein), full-length human (human, UniProt Q9UNE7 1-303); test: fluorescence polarisation
T2 sequence (looked up): T1 sequence (Q9UNE7 1-303)

Molecule: NBD: nucleotide-binding domain, Hsc70 residues 1–383
- Binding to CHIP (in words) (CHIP [1]; listed as Hsc70ΔSBD): Neither the Hsc70ΔSBD, nor the Hsc70ΔEEVD mutant displayed any ability to bind CHIP; also recorded: cannot bind CHIP

Molecule: Hsc70ΔEEVD: Hsc70 mutant lacking the EEVD sequence
- Binding to CHIP (in words) (CHIP [1]): Neither the Hsc70ΔSBD, nor the Hsc70ΔEEVD mutant displayed any ability to bind CHIP; also recorded: cannot bind CHIP

Molecule: 5FAM-DVEEM
- Binding / affinity of fluorescent probes for CHIP (in words) (CHIP [2]): no affinity for CHIP
- Binding / affinity of fluorescent probes for CHIP (in words) (CHIP [2]; listed as DVEEM): had no affinity for CHIP

Molecule: 5FAM-MEEVD
- Binding / affinity of fluorescent probes for CHIP (in words) (CHIP [2]): nearly identical affinity to the longer peptide
- Binding / affinity of fluorescent probes for CHIP (in words) (CHIP [2]; listed as MEEVD): binds with affinity equal to that of the longer probe

Molecule: SBD: substrate-binding domain, Hsc70 residues 391–646
- Oligomeric state (in words) [3]: dimeric

Molecule: wtHsc70: Human full-length Hsc70 (HspA8; 1–646)
- Oligomeric state (in words) [3]: monomeric at 100 µM
- Change of TROSY spectrum on addition of UbcH5c or excess CHIP (in words) (CHIP [4]; 1:1:1 15N Hsc70, CHIP and UbcH5c, 60 µM, or excess CHIP (data not shown)): does not further change the spectrum
- Change of TROSY spectrum on CHIP binding (in words) (CHIP [4]; 800 MHz, ADP and NRLLLTG bound state, pH 7.2, 25°C, 1:1 wtHsc70:CHIP): barely distinguishable from that of wtHsc70 alone
- Change of resonances of residues 616–636 on CHIP binding (in words) (CHIP [4]; assigned upstream residues 616–636 of unstructured tail): remained visible and relatively unaffected by the presence of CHIP
- Change of C-terminal resonances on CHIP binding (in words) (CHIP [4]): progressively disappear upon complex formation; also recorded: disappear from the wtHsc70 NMR spectrum
- Change of C-terminal resonances on CHIP binding (in words) (CHIP [4]; listed as Hsc70): disappear from the NMR spectrum
- Rotational correlation time of structured area with vs without CHIP (in words) (CHIP [5]): not increased upon binding to CHIP
- Hsc70-CHIP binding stoichiometry (CHIP [1]; Hsc70 per CHIP): two molecules of Hsc70
- Kd (CHIP [1]; abstract, binding of Hsc70 to CHIP): ~60 nM
- Slower dissociation than C-terminal peptide (CHIP [1]; koff, wtHsc70 vs C-terminal peptide): ~ 5 fold
- Apparent molecular weight of the Hsc70-CHIP complex (CHIP [1]; two molecules of Hsc70 and CHIP homodimer): 210 kDa
- Increase in binding free energy relative to isolated C-terminal peptide (CHIP [1]; wtHsc70 vs C-terminal peptide): 1.08 kcal/M
- Extra binding free energy beyond EEVD (CHIP [1]; wtHsc70 vs isolated peptide): 1.08 kcal/mol

Molecule: {5FAM′}-DDTSRMEEVD [5FAM-DDTSRMEEVD (Hsp90α-derived C-terminus, residues 723-732)]
- binding result [6]: binds

Molecule: {5FAM′}-MEEVD [5FAM-MEEVD]
- Kd [6]: 1500 ± 76 nM
